Results: ChEMBL document CHEMBL3272014, “Synthesis and biological inactivity of some 4alpha,6-cyclo steroids” (1976)
Calls of active or inactive are those of the source. No cut-off for these calls is given here.

What was measured:
Oryctolagus cuniculus [1] = species on record: Oryctolagus cuniculus; assay: Antiprogestational activity in rabbit at 0.4 mg by anti-clauberg assay; type: functional, organism-based
In short: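 Rabbit anti-Clauberg (antiprogestational) assay: test steroid given at 20.0 mg against a progesterone challenge of 0.4 mg. Run by Mason Research Institute for the NIH Contraceptive Development Branch.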

Oryctolagus cuniculus [2] = species on record: Oryctolagus cuniculus; assay: Progestational activity in rabbit at 0.1 to 10 mg by clauberg assay; type: functional, organism-based
In short: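 Clauberg assay in rabbits: progestational response scored after test steroid at dose levels of 0.1, 1.0 and 10.0 mg.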

Rattus norvegicus [3] = species on record: Rattus norvegicus; assay: Androgenicity in male rat at 0.1 to 10 mg; type: functional, organism-based
Rattus norvegicus [4] = species on record: Rattus norvegicus; assay: Antiandrogenicity in male rat assessed as inhibition of increase in seminal vesicle weight using 2.4 mg testosterone at 10 mg; type: functional
Rattus norvegicus [5] = species on record: Rattus norvegicus; assay: Antiandrogenicity in male rat assessed as inhibition of increase in ventral prostate weight using 2.4 mg testosterone at 10 mg; type: functional, Prostate gland
Rattus norvegicus [6] = species on record: Rattus norvegicus; assay: Antiandrogenicity in male rat assessed as inhibition of increase in levator ani weight using 2.4 mg testosterone at 10 mg; type: functional
Rattus norvegicus [7] = species on record: Rattus norvegicus; assay: Antiandrogenicity in male rat assessed as inhibition of increase in seminal vesicle weight using 1.2 mg testosterone at 10 mg; type: functional
Rattus norvegicus [8] = species on record: Rattus norvegicus; assay: Antiandrogenicity in male rat assessed as inhibition of increase in ventral prostate weight using 1.2 mg testosterone at 10 mg; type: functional, Prostate gland
Rattus norvegicus [9] = species on record: Rattus norvegicus; assay: Antiandrogenicity in male rat assessed as inhibition of increase in levator ani weight using 1.2 mg testosterone at 10 mg; type: functional
Rattus norvegicus [10] = species on record: Rattus norvegicus; assay: Androgenicity in male rat at 10 mg; type: functional, organism-based

**Q.** With `CC(=O)[C@H]1CC[C@H]2[C@@H]3CCC4=CC(=O)CC[C@]4(C)[C@H]3CC[C@]12C` as the compound, how does the Activity (Oryctolagus cuniculus [1]) read?
**A.** Its Activity is “inactive”.

**Q.** How did the Activity (Oryctolagus cuniculus [2]) turn out when `CC(=O)[C@H]1CC[C@H]2[C@@H]3CC4[C@@H]5[C@H]4C(=O)CC[C@]5(C)[C@H]3CC[C@]12C` (stereo partly drawn) was run?
**A.** Its Activity is “inactive”.

**Q.** How did the Activity (Rattus norvegicus [3]) turn out when `CC(=O)O[C@H]1CC[C@H]2[C@@H]3CC4[C@@H]5[C@H]4C(=O)CC[C@]5(C)[C@H]3CC[C@]12C` (stereo partly drawn) was run?
**A.** Its Activity is “Active”.

**Q.** What about the “inhibition (INH)” value (Rattus norvegicus [4]) of the same compound?
**A.** Its value is <20%.

**Q.** What about the “inhibition (INH)” value (Rattus norvegicus [5]) of the same compound?
**A.** The value was <20%.

**Q.** And the “inhibition (INH)” value (Rattus norvegicus [6])?
**A.** The value was <20%.

**Q.** And the “inhibition (INH)” value (Rattus norvegicus [7])?
**A.** The value was <20%.

**Q.** What about the “inhibition (INH)” value (Rattus norvegicus [8]) of the same compound?
**A.** The value was <20%.

**Q.** And the “inhibition (INH)” value (Rattus norvegicus [9])?
**A.** The value was <20%.

**Q.** `C[C@]12CC[C@@H]3[C@H]4CCC(=O)[C@H]5C(C[C@H]3[C@@H]1CCC2=O)[C@@H]45` (stereo partly drawn) was tested. Which Activity (Rattus norvegicus [10]) did it give?
**A.** The Activity was “Active”.

**Q.** What about the “inhibition (INH)” value (Rattus norvegicus [7]) of the same compound?
**A.** Its value is <20%.

**Q.** And the “inhibition (INH)” value (Rattus norvegicus [8])?
**A.** The value was <20%.

**Q.** And the “inhibition (INH)” value (Rattus norvegicus [9])?
**A.** Its value is <20%.
